Results as given in ChEMBL document CHEMBL1772994, “Metabolic stability of 6,7-dialkoxy-4-(2-, 3- and 4-[18F]fluoroanilino)quinazolines, potential EGFR imaging probes” (Bioorg Med Chem, 2011).

What was measured:
Hepatocyte = assay: Metabolic stability in cryopreserved human hepatocytes after 90 mins by radio-TLC assay; assay type: ADME, cell-based; conditions: 1.5 h
How it was run: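 Cryopreserved female human hepatocytes were thawed and resuspended in modified Krebs-Henseleit buffer, and the radiotracer in buffer was added to cell wells. Incubation was at 37 °C, 5% CO2. Aliquots taken at 5–120 min went into MeOH (2 volumes), were vortexed and centrifuged at 10,000 G for 5 min. Supernatant was run on silica TLC (10% EtOH/EtOAc) and read by radio-TLC scan. Viability was checked by Trypan Blue.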

Mus musculus [1] = assay: Biodistribution in tumor of EGFR positive-MDA-MB-468 cells-xenografted tumor-bearing nude SCID mouse at 1 to 2 MBq, iv after 1 hr postinjection; assay type: ADME, organism-based, Neoplasm; conditions: in vivo
How it was run: (§1)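 Nude SCID mice bearing subcutaneous MDA-MB-468 flank xenografts (about 1 million cells), with MDA-MB-435 (about 1 million cells) implanted in the shoulder in some cohorts. Under isoflurane, 1–2 MBq radiotracer in saline was given by tail-vein injection. Mice (n = 4 per time point) were euthanized 1–3 h post injection. Blood, tumor and tissues were weighed and counted, giving decay-corrected %ID/g.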

Mus musculus [2] = assay: Biodistribution in tumor of EGFR positive-MDA-MB-468 cells-xenografted tumor-bearing nude SCID mouse at 1 to 2 MBq, iv after 1 to 3 hrs postinjection; conditions: in vivo
Mus musculus [3] = assay: Biodistribution in tumor of EGFR negative-MDA-MB-435 cells-xenografted tumor-bearing nude SCID mouse at 1 to 2 MBq, iv after 1 to 3 hrs postinjection; conditions: in vivo
Mus musculus [4] = assay: Biodistribution in tumor of EGFR negative-MDA-MB-435 cells-xenografted tumor-bearing nude SCID mouse at 1 to 2 MBq, iv after 1 hr postinjection; assay type: ADME, organism-based, Neoplasm; conditions: in vivo; how it was run: as §1
Bone [5] = assay: Biodistribution in tumor-bearing nude SCID mouse bone at 1 to 2 MBq, iv after 1 hr postinjection; assay type: ADME, organism-based, Bone element; conditions: in vivo; how it was run: as §1
Mus musculus [6] = assay: Biodistribution in tumor of 1 mg/kg PD153035 pretreated EGFR positive-MDA-MB-468 cells-xenografted tumor-bearing nude SCID mouse 1 to 2 MBq, iv after 1 hr relative to control; assay type: ADME, organism-based, Neoplasm; set-up: dose 1 mg/kg, route intravenous; conditions: in vivo
How it was run: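 A blocking arm received PD153035 1 mg/kg iv one hour before tail-vein injection of 1–2 MBq radiotracer in saline under isoflurane, compared with a control group. Nude SCID mice bore MDA-MB-468 flank xenografts (n = 4 per time point). Tumor was excised, weighed and counted, giving decay-corrected %ID/g.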

Bone [7] = assay: Biodistribution in tumor-bearing nude SCID mouse bone at 1 to 2 MBq, iv after 3 hrs postinjection; assay type: ADME, organism-based, Bone element; conditions: in vivo; how it was run: as §1
Bone [8] = assay: Biodistribution in tumor-bearing nude SCID mouse bone at 1 to 2 MBq, iv after 2 hrs postinjection; assay type: ADME, organism-based, Bone element; conditions: in vivo; how it was run: as §1

Stability (Hepatocyte)	Drug uptake (Mus musculus [1])	Drug uptake (Mus musculus [2])	Drug uptake (Mus musculus [3])	Drug uptake (Mus musculus [4])	Drug uptake (Bone [5])	Drug uptake (Mus musculus [6])	Drug uptake (Bone [7])	Drug uptake (Bone [8])	Structure (SMILES)
Stable	–	–	–	–	–	–	–	–	CCOc1cc2ncnc(Nc3cccc([18F])c3)c2cc1OCC
Stable	< 0.6%	< 0.6%	< 0.6%	< 0.6%	2%	Active	2%	–	COc1cc2ncnc(Nc3ccccc3[18F])c2cc1OC
Stable	–	–	–	–	–	–	–	–	COc1cc2ncnc(Nc3cccc([18F])c3)c2cc1OC
Unstable	< 0.6%	< 0.6%	< 0.6%	< 0.6%	5%	–	–	5%	COc1cc2ncnc(Nc3ccc([18F])cc3)c2cc1OC
Stable	< 0.6%	< 0.6%	< 0.6%	< 0.6%	2%	–	2%	–	CCOc1cc2ncnc(Nc3ccccc3[18F])c2cc1OCC
Unstable	< 0.6%	< 0.6%	< 0.6%	< 0.6%	5%	–	–	5%	CCOc1cc2ncnc(Nc3ccc([18F])cc3)c2cc1OCC
